What was measured:
[1] = biological target: T1, Integrin alpha-IIb/beta-3 (Homo sapiens, UniProt P08514+P05106); test: Inhibition of platelet aggregation in human gel-purified platelets containing fibrinogen (GPP+Fg).
In short: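 Platelets are gel-filtered from human PRP on sepharose (2×10⁸ platelets/mL). They are assayed with 1 mM CaCl₂ and 1 mg/mL fibrinogen across a range of test-agent concentrations, and IC₅₀ is calculated from the inhibition curve.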

[2] = Inhibition of platelet aggregation in human platelet rich plasma (PRP)
[3] = biological target: T1, Integrin alpha-IIb/beta-3; test: Inhibition of platelet aggregation in human platelet rich plasma (PRP)
In short: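 Human PRP is obtained by centrifuging blood at 150g for 10 min; platelet-poor plasma serves as the 100% transmittance blank. PRP at 2×10⁸ platelets/mL is preincubated with test agent at several concentrations for 8 min. It is then stimulated with ADP (10 μM final), and aggregation is followed as light transmittance over time to derive IC₅₀.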

T1 sequence (P05106 27-788 limits assumed): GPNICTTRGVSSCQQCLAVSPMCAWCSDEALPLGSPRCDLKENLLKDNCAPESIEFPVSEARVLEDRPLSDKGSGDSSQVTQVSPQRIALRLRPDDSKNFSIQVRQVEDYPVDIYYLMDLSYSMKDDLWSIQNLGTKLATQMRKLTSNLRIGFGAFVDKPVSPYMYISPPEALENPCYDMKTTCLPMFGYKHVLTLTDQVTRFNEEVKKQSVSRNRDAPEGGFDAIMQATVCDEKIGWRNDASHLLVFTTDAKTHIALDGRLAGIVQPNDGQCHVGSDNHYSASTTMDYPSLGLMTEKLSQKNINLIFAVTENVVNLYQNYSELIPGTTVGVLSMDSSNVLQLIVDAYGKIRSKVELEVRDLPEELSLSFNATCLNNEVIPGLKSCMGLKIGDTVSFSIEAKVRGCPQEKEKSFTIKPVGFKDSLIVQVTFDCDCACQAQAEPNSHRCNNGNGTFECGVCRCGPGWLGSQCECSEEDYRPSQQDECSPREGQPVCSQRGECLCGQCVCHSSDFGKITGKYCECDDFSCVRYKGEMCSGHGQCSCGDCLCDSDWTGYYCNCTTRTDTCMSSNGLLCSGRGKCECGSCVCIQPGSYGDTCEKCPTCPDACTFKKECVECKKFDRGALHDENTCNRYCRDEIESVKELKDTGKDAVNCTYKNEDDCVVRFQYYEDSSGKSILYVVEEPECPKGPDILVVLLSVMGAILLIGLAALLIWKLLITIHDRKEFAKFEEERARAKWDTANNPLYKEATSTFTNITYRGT
T1 sequence (P08514 32-887 limits assumed): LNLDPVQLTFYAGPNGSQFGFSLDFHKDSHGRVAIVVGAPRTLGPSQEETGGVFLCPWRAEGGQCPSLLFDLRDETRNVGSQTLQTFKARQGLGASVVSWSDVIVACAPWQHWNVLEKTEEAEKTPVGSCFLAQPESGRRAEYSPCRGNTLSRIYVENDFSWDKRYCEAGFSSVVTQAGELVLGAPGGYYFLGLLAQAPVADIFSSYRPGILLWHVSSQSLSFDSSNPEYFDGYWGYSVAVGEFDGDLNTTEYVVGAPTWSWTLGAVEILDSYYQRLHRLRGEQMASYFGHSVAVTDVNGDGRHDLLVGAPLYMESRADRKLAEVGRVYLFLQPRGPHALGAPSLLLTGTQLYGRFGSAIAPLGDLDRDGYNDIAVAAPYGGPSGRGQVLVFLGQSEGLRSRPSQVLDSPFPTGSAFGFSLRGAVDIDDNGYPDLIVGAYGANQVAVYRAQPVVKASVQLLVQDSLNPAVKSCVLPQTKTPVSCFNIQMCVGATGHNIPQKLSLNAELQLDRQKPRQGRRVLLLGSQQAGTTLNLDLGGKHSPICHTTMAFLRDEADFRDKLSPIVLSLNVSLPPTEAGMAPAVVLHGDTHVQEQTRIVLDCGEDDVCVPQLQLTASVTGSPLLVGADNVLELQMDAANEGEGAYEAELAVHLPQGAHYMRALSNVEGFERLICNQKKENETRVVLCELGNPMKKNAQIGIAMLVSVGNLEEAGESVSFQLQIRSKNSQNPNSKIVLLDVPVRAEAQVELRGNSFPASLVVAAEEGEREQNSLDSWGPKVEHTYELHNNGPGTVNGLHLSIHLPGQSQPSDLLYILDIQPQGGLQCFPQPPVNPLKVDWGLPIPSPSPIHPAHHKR
T1 sequence (P08514 891-1039 limits assumed): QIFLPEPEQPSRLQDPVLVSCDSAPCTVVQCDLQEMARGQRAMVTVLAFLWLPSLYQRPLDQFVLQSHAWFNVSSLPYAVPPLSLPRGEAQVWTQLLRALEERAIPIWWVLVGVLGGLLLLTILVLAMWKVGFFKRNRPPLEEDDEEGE

**Q.** For `N=C(N)c1ccc(C2=NO[C@@H](CC(=O)NCCC(=O)O)C2)cc1`, which IC50 [1] is on record?
**A.** Its IC50 is 0.14 µM.

**Q.** What about the IC50 [2] of the same molecule?
**A.** The IC50 was 0.24 µM.

**Q.** Which results are given for `Cc1cc(C)c(S(=O)(=O)N[C@H](CNC(=O)C2=NOC(CCCCNc3ncc[nH]3)C2)C(=O)O)c(C)c1` (stereo partly specified)?
**A.** IC50 [1]: 28 µM; IC50 [2]: 68 µM

**Q.** What does the source list for `O=C(NC[C@H](NS(=O)(=O)c1c(Cl)cccc1Cl)C(=O)O)C1=NOC(CCCCNc2ncc[nH]2)C1` (stereo partly specified) [2-(2,6-Dichloro-benzenesulfonylamino)-3-({5-[4-(1H-imidazol-2-ylamino)-butyl]-4,5-dihydro-isoxazole-3-carbonyl}-amino)-propionic acid]?
**A.** IC50 [1]: 0.19 µM; IC50 [2]: 0.35 µM

**Q.** Which IC50 [2] does the source give for `Cc1cccc(Cl)c1S(=O)(=O)N[C@@H](CNC(=O)C1=NOC(CCCCNc2ncc[nH]2)C1)C(=O)O` (stereo partly specified) [2-(2-Chloro-6-methyl-benzenesulfonylamino)-3-({5-[4-(1H-imidazol-2-ylamino)-butyl]-4,5-dihydro-isoxazole-3-carbonyl}-amino)-propionic acid] here?
**A.** Its IC50 is 0.39 µM.

**Q.** With `O=C(NC[C@H](NS(=O)(=O)c1c(Cl)cc(-c2ccccc2)cc1Cl)C(=O)O)C1=NOC(CCCCNc2ncc[nH]2)C1` (stereo partly specified) [2-(3,5-Dichloro-biphenyl-4-sulfonylamino)-3-({5-[4-(1H-imidazol-2-ylamino)-butyl]-4,5-dihydro-isoxazole-3-carbonyl}-amino)-propionic acid] as the molecule, how does the IC50 [2] read?
**A.** Its IC50 is 1.6 µM.

**Q.** What does the source list for `Cc1cc(-c2ccccc2)cc(C)c1S(=O)(=O)N[C@@H](CNC(=O)C1=NOC(CCCCNc2ncc[nH]2)C1)C(=O)O` (stereo partly specified) [2-(3,5-Dimethyl-biphenyl-4-sulfonylamino)-3-({5-[4-(1H-imidazol-2-ylamino)-butyl]-4,5-dihydro-isoxazole-3-carbonyl}-amino)-propionic acid]?
**A.** IC50 [1]: 0.69 µM; IC50 [2]: 3.1 µM

**Q.** For `Cc1cc(-c2ccccc2)cc(C)c1S(=O)(=O)N[C@@H](CNC(=O)C1=NOC(CCCCNc2ccccn2)C1)C(=O)O` (stereo partly specified) [2-(3,5-Dimethyl-biphenyl-4-sulfonylamino)-3-({5-[4-(pyridin-2-ylamino)-butyl]-4,5-dihydro-isoxazole-3-carbonyl}-amino)-propionic acid], which IC50 [2] is on record?
**A.** Its IC50 is greater than 100 µM.

**Q.** With `Cc1noc(C)c1S(=O)(=O)N[C@@H](CNC(=O)C1=NOC(CCCCNc2ncc[nH]2)C1)C(=O)O` (stereo partly specified) [2-(3,5-Dimethyl-isoxazole-4-sulfonylamino)-3-({5-[4-(1H-imidazol-2-ylamino)-butyl]-4,5-dihydro-isoxazole-3-carbonyl}-amino)-propionic acid] as the molecule, how does the IC50 [2] read?
**A.** The IC50 was 1.5 µM.

**Q.** With `CC(C)c1ccc(S(=O)(=O)N[C@@H](CNC(=O)C2=NOC(CCCCNc3ccccn3)C2)C(=O)O)cc1` (stereo partly specified) [2-(4-Isopropyl-benzenesulfonylamino)-3-({5-[4-(pyridin-2-ylamino)-butyl]-4,5-dihydro-isoxazole-3-carbonyl}-amino)-propionic acid] as the molecule, how does the IC50 [2] read?
**A.** The IC50 was greater than 100 µM.

**Q.** With `O=C(NC[C@H](NS(=O)(=O)c1ccc(-c2ccccc2)cc1)C(=O)O)C1=NOC(CCCCNc2ncc[nH]2)C1` (stereo partly specified) [2-(Biphenyl-4-sulfonylamino)-3-({5-[4-(1H-imidazol-2-ylamino)-butyl]-4,5-dihydro-isoxazole-3-carbonyl}-amino)-propionic acid] as the molecule, how does the IC50 [1] read?
**A.** Its IC50 is 5 µM.

**Q.** And the IC50 [2]?
**A.** Its IC50 is 43 µM.

**Q.** For `O=C(NC[C@H](NS(=O)(=O)c1cccc2ccccc12)C(=O)O)C1=NOC(CCCCNc2ccccn2)C1` (stereo partly specified) [2-(Naphthalene-1-sulfonylamino)-3-({5-[4-(pyridin-2-ylamino)-butyl]-4,5-dihydro-isoxazole-3-carbonyl}-amino)-propionic acid], which IC50 [2] is on record?
**A.** Its IC50 is greater than 100 µM.

**Q.** Which IC50 [1] does the source give for `N[C@@H](CNC(=O)C1=NOC(CCCCNc2ncc[nH]2)C1)C(=O)O` (stereo partly specified) [2-Amino-3-({5-[4-(1H-imidazol-2-ylamino)-butyl]-4,5-dihydro-isoxazole-3-carbonyl}-amino)-propionic acid] here?
**A.** Its IC50 is 47 µM.

**Q.** And the IC50 [2]?
**A.** The IC50 was 84 µM.

**Q.** For `O=C(NC[C@H](NS(=O)(=O)c1ccccc1)C(=O)O)C1=NOC(CCCCNc2ccccn2)C1` (stereo partly specified) [2-Benzenesulfonylamino-3-({5-[4-(pyridin-2-ylamino)-butyl]-4,5-dihydro-isoxazole-3-carbonyl}-amino)-propionic acid], which IC50 [1] is on record?
**A.** Its IC50 is 18 µM.

**Q.** And the IC50 [2]?
**A.** The IC50 was 30 µM.

**Q.** With `O=C(N[C@@H](CNC(=O)C1=NOC(CCCCNc2ccccn2)C1)C(=O)O)OCc1ccccc1` (stereo partly specified) [2-Benzyloxycarbonylamino-3-({5-[4-(pyridin-2-ylamino)-butyl]-4,5-dihydro-isoxazole-3-carbonyl}-amino)-propionic acid] as the molecule, how does the IC50 [1] read?
**A.** The IC50 was 85 µM.

**Q.** What about the IC50 [3] of the same molecule?
**A.** Its IC50 is greater than 100 µM.

**Q.** Which IC50 [1] does the source give for `Cc1cc(C)c(S(=O)(=O)N[C@@H](CNC(=O)C2=NOC(CCCCNS(N)(=O)=O)C2)C(=O)O)c(C)c1` (stereo partly specified) [2-[2,4,6-trimethylphenylsulfonylamino]-3-[5-(4-aminosulfonylamino)butyl)isoxazolin-3-ylcarbonyl]amino-propionic acid] here?
**A.** The IC50 was greater than 100 µM.

**Q.** For `Cc1cc(C)c(S(=O)(=O)N[C@@H](CNC(=O)C2=NOC(CCCC(=O)Nc3ncc[nH]3)C2)C(=O)O)c(C)c1` (stereo partly specified) [3-({5-[3-(1H-Imidazol-2-ylcarbamoyl)-propyl]-4,5-dihydro-isoxazole-3-carbonyl}-amino)-2-(2,4,6-trimethyl-benzenesulfonylamino)-propionic acid], which IC50 [1] is on record?
**A.** The IC50 was greater than 100 µM.

**Q.** Which IC50 [1] does the source give for `Cc1cc(C)c(S(=O)(=O)N[C@@H](CNC(=O)C2=NOC(CCCc3cnc(N)[nH]3)C2)C(=O)O)c(C)c1` (stereo partly specified) [3-({5-[3-(2-Amino-1H-imidazol-4-yl)-propyl]-4,5-dihydro-isoxazole-3-carbonyl}-amino)-2-(2,4,6-trimethyl-benzenesulfonylamino)-propionic acid] here?
**A.** Its IC50 is 0.18 µM.

**Q.** What about the IC50 [2] of the same molecule?
**A.** The IC50 was 0.28 µM.

**Q.** Which IC50 [2] does the source give for `Cc1cc(C)c(S(=O)(=O)N[C@@H](CNC(=O)C2=NOC(CCCc3cccc(N)n3)C2)C(=O)O)c(C)c1` (stereo partly specified) [3-({5-[3-(6-Amino-pyridin-2-yl)-propyl]-4,5-dihydro-isoxazole-3-carbonyl}-amino)-2-(2,4,6-trimethyl-benzenesulfonylamino)-propionic acid] here?
**A.** Its IC50 is 78 µM.

**Q.** For `Cc1cc(C)c(S(=O)(=O)N[C@@H](CNC(=O)C2=NOC(CCCCNc3ncc[nH]3)C2)C(=O)O)c(C)c1` (stereo partly specified) [3-({5-[4-(1H-Imidazol-2-ylamino)-butyl]-4,5-dihydro-isoxazole-3-carbonyl}-amino)-2-(2,4,6-trimethyl-benzenesulfonylamino)-propionic acid], which IC50 [2] is on record?
**A.** Its IC50 is 0.85 µM.

**Q.** What does the source list for `O=C(NC[C@H](NS(=O)(=O)c1cccc2ccccc12)C(=O)O)C1=NOC(CCCCNc2ncc[nH]2)C1` (stereo partly specified) [3-({5-[4-(1H-Imidazol-2-ylamino)-butyl]-4,5-dihydro-isoxazole-3-carbonyl}-amino)-2-(naphthalene-1-sulfonylamino)-propionic acid]?
**A.** IC50 [1]: 0.57 µM; IC50 [2]: 7.8 µM

**Q.** Which IC50 [1] does the source give for `Cc1cc(C)c(S(=O)(=O)N[C@@H](CNC(=O)C2=NOC(CCCCNC3=NCCN3)C2)C(=O)O)c(C)c1` (stereo partly specified) [3-({5-[4-(4,5-Dihydro-1H-imidazol-2-ylamino)-butyl]-4,5-dihydro-isoxazole-3-carbonyl}-amino)-2-(2,4,6-trimethyl-benzenesulfonylamino)-propionic acid] here?
**A.** The IC50 was 0.6 µM.

**Q.** And the IC50 [2]?
**A.** The IC50 was 0.69 µM.

**Q.** For `Cc1cc(C)c(S(=O)(=O)N[C@@H](CNC(=O)C2=NOC(CCCCNc3nccc4ccccc34)C2)C(=O)O)c(C)c1` (stereo partly specified) [3-({5-[4-(Isoquinolin-1-ylamino)-butyl]-4,5-dihydro-isoxazole-3-carbonyl}-amino)-2-(2,4,6-trimethyl-benzenesulfonylamino)-propionic acid], which IC50 [1] is on record?
**A.** Its IC50 is 6.5 µM.

**Q.** What about the IC50 [2] of the same molecule?
**A.** The IC50 was 78 µM.

**Q.** For `Cc1cc(C)c(S(=O)(=O)N[C@@H](CNC(=O)C2=NOC(CCCCNc3cc4ccccc4cn3)C2)C(=O)O)c(C)c1` (stereo partly specified) [3-({5-[4-(Isoquinolin-3-ylamino)-butyl]-4,5-dihydro-isoxazole-3-carbonyl}-amino)-2-(2,4,6-trimethyl-benzenesulfonylamino)-propionic acid], which IC50 [1] is on record?
**A.** The IC50 was 7.7 µM.

**Q.** And the IC50 [2]?
**A.** Its IC50 is 11 µM.

**Q.** Which IC50 [1] does the source give for `Cc1cc(C)c(S(=O)(=O)N[C@@H](CNC(=O)C2=NOC(CCCCNc3ccccn3)C2)C(=O)O)c(C)c1` (stereo partly specified) [3-({5-[4-(Pyridin-2-ylamino)-butyl]-4,5-dihydro-isoxazole-3-carbonyl}-amino)-2-(2,4,6-trimethyl-benzenesulfonylamino)-propionic acid] here?
**A.** The IC50 was 6.5 µM.

**Q.** What about the IC50 [2] of the same molecule?
**A.** The IC50 was 16 µM.

**Q.** Which results are given for `Cc1cc(C)c(S(=O)(=O)N[C@@H](CNC(=O)C2=NOC(CCNC(=O)Nc3ncc[nH]3)C2)C(=O)O)c(C)c1` (stereo partly specified) [3-[(5-{2-[3-(1H-Imidazol-2-yl)-ureido]-ethyl}-4,5-dihydro-isoxazole-3-carbonyl)-amino]-2-(2,4,6-trimethyl-benzenesulfonylamino)-propionic acid]?
**A.** IC50 [1]: 32 µM; IC50 [2]: 120 µM

**Q.** With `Cc1cc(C)c(S(=O)(=O)N[C@@H](CNC(=O)C2=NOC(CCCCNC(=N)N)C2)C(=O)O)c(C)c1` (stereo partly drawn) [3-{5-[4-amino(imino)methylaminobutyl]-4,5-dihydro-3-isoxazolylcarboxamido}-2-mesitylsulfonamido-(2S)-propanoic acid] as the molecule, how does the IC50 [2] read?
**A.** Its IC50 is 0.16 µM.

From BindingDB's records for doi:10.1021/jm9900321 (Dupont Pharmaceuticals, 2000)
